Activity calls are given as the source filed them. The calls are words filed in the database; no cut-off is given here.
Tests used:
Canis familiaris [1] = assay: In vivo inotropic activity in canine model by intraduodenal administration (Inactive); type: functional, organism-based; settings: Canis lupus familiaris
Canis familiaris [2] = assay: In vivo inotropic activity in canine model by intravenous administration (Inactive); type: functional, organism-based; settings: Canis lupus familiaris
[3] = In vitro inhibitory activity against platelet phosphodiesterase (PDE)
Summary of the method: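 Human platelet cAMP PDE in 10 mM Tris-HCl pH 7.7, 10 mM MgSO4, 1 µM […]. Compounds dissolved in DMSO, held 10 min in medium before enzyme addition, then 10 min at 30 °C. Five inhibitor concentrations run in triplicate; IC50 read graphically from mean curves.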

Homo sapiens = species on record: Homo sapiens; assay: Inhibition of platelet aggregation; type: functional
Canis familiaris [4] = assay: In vivo inotropic activity in canine model by intraduodenal administration of 3.16 mg/kg efficacious dose; type: functional, Canis lupus familiaris
Canis familiaris [5] = assay: In vivo inotropic activity in canine model by intravenous administration 1.0 mg/kg efficacious dose; type: functional, Canis lupus familiaris
Canis familiaris [6] = assay: In vivo inotropic activity in canine model by intraduodenal administration of 1.0 mg/kg efficacious dose; type: functional, Canis lupus familiaris
Canis familiaris [7] = assay: In vivo inotropic activity in canine model by intravenous administration of 0.316 mg/kg efficacious dose; type: functional, Canis lupus familiaris
Canis familiaris [8] = assay: In vivo inotropic activity in canine model by intraduodenal administration of 0.316 mg/kg efficacious dose; type: functional, Canis lupus familiaris
Canis familiaris [9] = assay: In vivo inotropic activity in canine model by intravenous administration of 0.10 mg/kg efficacious dose; type: functional, Canis lupus familiaris; settings: dose 0.1 mg/kg
Canis familiaris [10] = assay: Pharmacokinetic parameter AUC was determined in dog after oral administration of 17b; type: ADME, organism-based, Canis lupus familiaris; settings: in vivo
Summary of the method: (§1)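 Six fasted conscious female dogs (9.4–10.5 kg) were each given one oral hard-gelatin capsule, dose equivalent to 15 mg parent drug, with 1 week between doses. Jugular blood was sampled at 0–24 h. Plasma parent drug was measured by HPLC after SCX/C-18 extraction (C-8, 280 nm, limit 5 ng/mL). AUC0–24 h was calculated by trapezoidal rule; values are mean ± SD.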

Canis familiaris [11] = assay: Pharmacokinetic parameter AUC was determined in dog after oral administration of 2b; type: ADME, organism-based, Canis lupus familiaris; settings: in vivo; summary of the method: as §1

Row | SMILES | IC50 [3] [nM] | IC50 (Homo sapiens) [nM] | Max CF response (Canis familiaris [4]) [%] | Max CF response (Canis familiaris [7]) [%] | further results
1 | Br.CN(C(=O)CCCOc1ccc2c(c1)CN(CC(=O)O)C(N)=N2)C1CCCCC1 | 60 |  |  |  | Max CF response (Canis familiaris [1]): inactive; Max CF response (Canis familiaris [2]): inactive
2 | CCOC(=O)CN1Cc2cc(OCCCC(=O)N(C)C3CCCCC3)ccc2N=C1NC(C)=O | 3100 | 100000 | 58 |  | Max CF response (Canis familiaris [5]): 58%
3 | CCOC(=O)C(CCOc1ccc2c(c1)CN1CC(=O)NC1=N2)C(=O)N(C)C1CCCCC1 (stereo not given) | 6.1 |  |  | 50 | Max CF response (Canis familiaris [6]): 50%
4 | CN(C(=O)CCCOc1ccc2c(c1)CN1CC(=O)N(COC(=O)C(C)(C)C)C1=N2)C1CCCCC1 | 150 |  |  |  | 
5 | Br.CN(C(=O)CCCOc1ccc2c(c1)CN(CC(=O)OCC(C)(C)C)C(N)=N2)C1CCCCC1 | 35 |  |  |  | 
6 | CN(C(=O)C(CCOc1ccc2c(c1)CN1CC(=O)NC1=N2)C(=O)O)C1CCCCC1 (stereo not given) | 5 |  |  | 58 | Max CF response (Canis familiaris [6]): 20%
7 | CN(C(=O)CCCOc1ccc2c(c1)CN1CC(=O)N(CN3CCOCC3)C1=N2)C1CCCCC1 | 16 |  |  |  | Max CF response (Canis familiaris [8]): 25%; Max CF response (Canis familiaris [9]): 65%
8 | Br.CN(C(=O)CCCOc1ccc2c(c1)CN(CC(=O)Nc1ccccc1)C(N)=N2)C1CCCCC1 | 100 | 5400 | 37 | 64 | 
9 | Br.CN(C(=O)CCCOc1ccc2c(c1)CN(CC(=O)N1CCOCC1)C(N)=N2)C1CCCCC1 | 52 | 700 | 70 | 71 | 
10 | Br.CC(C)OC(=O)CN1Cc2cc(OCCCC(=O)N(C)C3CCCCC3)ccc2N=C1N | 63 | 3400 | 31 | 40 | 
11 | CN(C(=O)CCCOc1ccc2c(c1)CN1CC(=O)NC1=N2)C1CCCCC1 [LIXAZINONE] | 6 | 50 |  |  | AUC (Canis familiaris [10]): 268 ng·h/mL; Max CF response (Canis familiaris [8]): 42%; Max CF response (Canis familiaris [9]): 71%; AUC (Canis familiaris [11]): 257 ng·h/mL
12 | Br.CC(OC(=O)CN1Cc2cc(OCCCC(=O)N(C)C3CCCCC3)ccc2N=C1N)C(C)(C)C (stereo not given) | 470 | 17000 | 62 |  | 
13 | Br.CC(OC(=O)CN1Cc2cc(OCCCC(=O)N(C)C3CCCCC3)ccc2N=C1N)c1ccccc1 (stereo not given) | 8 | 150 | 64 | 61 | 
14 | Br.CN(C(=O)CCCOc1ccc2c(c1)CN(CC(N)=O)C(N)=N2)C1CCCCC1 | 120 | 4200 | 37 | 37 | 
15 | Br.CN(C(=O)CCCOc1ccc2c(c1)CN(CC(=O)OC1CCCCC1)C(N)=N2)C1CCCCC1 | 52 | 1200 | 45 |  | 
16 | CN(C(=O)CCCOc1ccc(N)c(CN2CC(=O)NC2=O)c1)C1CCCCC1 | 3400 |  |  |  | 
17 | Br.CCOC(=O)CN1Cc2cc(OCCCC(=O)N(C)C3CCCCC3)ccc2N=C1N | 9.3 |  | 62 | 75 | 
18 | Br.CN(C(=O)CCCOc1ccc2c(c1)CN(CC(=O)OC(C)(C)C)C(N)=N2)C1CCCCC1 | 430 | 4300 |  |  | Max CF response (Canis familiaris [1]): inactive; Max CF response (Canis familiaris [2]): inactive
19 | CN(C(=O)CCCOc1ccc2c(c1)CN(CC(N)=O)C(=O)N2)C1CCCCC1 | 18500 |  |  |  | 
20 | Br.CN(C(=O)CCCOc1ccc2c(c1)CN(CC(=O)N1CCCCC1)C(N)=N2)C1CCCCC1 | 10 |  |  |  | 

From ChEMBL document CHEMBL1124005, “Inhibitors of cyclic AMP phosphodiesterase. 4. Synthesis and evaluation of potential prodrugs of lixazinone (N-cyclohexyl-N-methyl-4-[(1,2,3,5-tetrahydro-2- oxoimidazo[2,1-b]quinazolin-7-yl)-oxy]butyramide, RS-82856)” (J Med Chem, 1988)
